HNF4A DNA FP: change in binding of human HNF4 alpha to DNA; P41235; HNF4a-FITC DNA binding, fluorescence polarization, 1 h; activity change, % at 10 µM; 360,000 tested, 0.3% active; AID 1224865; in the data active = activity change above about 30%, passing the limit was not always enough
Exocytosis inh: lytic granule exocytosis inhibition; inhibition, % at 10 µM; 360,000 tested, 0.66% active; TALL-104 LAMP-1 surface exposure, flow cytometry; cells stimulated with thapsigargin and PMA; AID 651702;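 active = inhibition above about 55%, limit read from the data; inconclusive = no clear call, values can overlap the other calls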
Myeloid diff 2: myeloid differentiation induction. ER-HoxA9 myeloid progenitors, lysozyme-GFP differentiation, flow cytometry. calls only at 10 µM. 360,000 tested, 1% active;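 active = normalized GFP-positive differentiation at or above the plate's own cutoff, the solvent-only control mean plus 3 SD; inconclusive = no clear call, values can overlap the other calls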;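 note: cells exposed to compound for four days before flow analysis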
Cardio protect: modulators protecting cardiomyocytes from myocardial damage. protection from H2O2 cell death, % at 20 µM. H9c2 cardiomyocytes, H2O2 injury protection, ATPLite, 2 h. 360,000 tested, 0.63% active. AID 588492;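 active = compounds giving at least 50% protection of heart cells from peroxide-induced death in the single-dose screen, raw or plate-pattern-corrected value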
Pemphigus Ab inh: human desmoglein-3 autoantibody binding inhibition. DSG3-coupled beads, scFv-anti-DSG3-GFP binding, flow cytometry; hits give low values. binding (percent of control), % at 10 µM. 310,000 tested, 0.48% active. AID 588358;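 active = binding more than 3 SD below its plate's average and above zero; inconclusive = below that plate limit but binding exactly zero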;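 note: hits lower antibody fragment binding to DSG3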
SENP1 inh: blocks the human SENP1 SUMO protease catalytic domain | recombinant SENP1 catalytic domain, CyPet-SUMO1-YPet FRET cleavage | inhibition, % at 10 µM | 360,000 tested, 0.21% active;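 active = inhibition at least 30% at 10 µM, raw YFP signal under a set limit, fluorescence ratio 0.5 to 1.5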
Target sequence (Q9P0U3 419-644 limits assumed): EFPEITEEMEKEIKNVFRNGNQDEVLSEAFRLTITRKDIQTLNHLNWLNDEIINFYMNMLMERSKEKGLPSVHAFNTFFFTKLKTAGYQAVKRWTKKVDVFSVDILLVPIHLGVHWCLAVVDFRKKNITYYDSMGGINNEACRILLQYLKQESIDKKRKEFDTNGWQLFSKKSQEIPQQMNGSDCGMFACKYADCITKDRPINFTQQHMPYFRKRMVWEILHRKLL
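material = recombinant human SENP1 catalytic domain, His6-tagged | quantity = 20 pM enzyme | reagent = 25 nM SUMO1 FRET substrate | compound dosing = 10 µM single point, 0.5% DMSO | timing = 50 min enzyme reaction, room temperature, light-protected | detection = FRET, CFP and YFP emission | control set = no-enzyme low, enzyme-DMSO high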
Numbers stand for hits; i = inactive; ? = inconclusive; nt = no result shown; + = active, no number; ! = not active in a repeat. Shown are actives, neighbours in structure and some others; about 3% of the full set was active somewhere.

SMILES | HNF4A DNA FP | Exocytosis inh | Myeloid diff 2 | Cardio protect | Pemphigus Ab inh | SENP1 inh
CN1CCc2cccc3c2[C@@H]1Cc1ccc(O)c(O)c1-3 | i | 74 | i | i | i | i
CNc1nnc(SCC(=O)N2c3ccccc3NC(=O)CC2C)s1 (centres undefined) | i | i | i | i | i | i
CCNc1nc(SC(C)C(=O)Nc2ccccc2)nc(N(C)C)n1 (centres undefined) | i | i | ? | i | i | i
COc1ccc(NC(=O)N[C@H]2CC[C@@H](CC(=O)NC3CCC3)O[C@@H]2CO)cc1 | i | i | i | nt | nt | i
C/C(=N\NC(=S)NCCc1ccccc1)c1ccc(Cl)cc1Cl | i | 88 | i | i | i | i
COc1cc(C2C3CN(C)CC=C3C(C#N)=C(N)C2(C#N)C#N)ccc1OC(C)C (centres undefined) | i | i | i | i | nt | i
Nc1ccc(-c2c3ccc(=O)cc-3oc3cc(O)ccc23)c(C(=O)O)c1 | i | i | + | i | i | i
COc1cc(/C=C2\SC(N3CCc4ccccc4C3)=NC2=O)cc(OC)c1OC | i | i | i | 52 | i | i
O=C1OC(Sc2ccccc2)(c2ccccc2)c2ccccc21 (centres undefined) | i | i | i | i | i | i
Cc1nn(C)c(Cl)c1CN1CCC(CO)(CC2CCCCO2)CC1 (centres undefined) | i | i | i | i | i | i
O=C(Nc1ccc2c(c1)[nH]c(=O)c1ccccc12)C(F)(F)F | i | i | i | 64 | i | i
CC(/C=N/NC(=O)c1nnn(-c2nonc2N)c1CN1CCCCC1)=C\c1ccccc1 | i | i | i | i | i | i
CCN1CCc2c(sc(NC(=O)c3ccc(S(=O)(=O)N4CC(C)OC(C)C4)cc3)c2C(N)=O)C1 (centres undefined) | i | i | nt | i | i | i
O=C(COC(=O)c1ccccc1Br)NC1CCCC1 | i | i | + | i | i | i
COc1ccc(NC(=O)Nc2ccccc2SC)c(OC)c1 | i | i | i | i | -6.3 | i
C=CCN1C(=O)/C(=C2\SC(N3CCOCC3)=NC2=O)c2cc(Br)ccc21 | i | i | i | 76 | i | i
CCOC(=O)C1CCCN(C(=O)CCC(=O)Nc2ccc3nc(N4CCOCC4)cc(C)c3c2)C1 (centres undefined) | i | i | i | 59 | i | i
COc1ccc(/C=C2\SC(=O)NC2=S)cc1OC | i | i | ? | i | i | 32
Cc1cc(C)nc(NS(=O)(=O)c2ccc(CC(C)C)cc2)c1 | i | i | i | i | i | i
CCC(=O)Nc1ccc(Nc2nc(C)c([N+](=O)[O-])c(Nc3ccc(NC(=O)CC)cc3)n2)cc1 | i | i | i | 70 | i | i
COc1ccc2c(/C=C/c3cc[n+](C)cc3)c[nH]c2c1 | 36 | i | + | i | i | i
COC(=O)c1cc(S(=O)(=O)N2c3ccccc3CC2C)cn1C (centres undefined) | i | i | i | i | nt | i
O=C(NC1CCCC1)C(c1ccncc1)N(C(=O)c1csnn1)c1ccccc1F (centres undefined) | i | i | i | i | nt | i
COc1ccc(CCN2CC(C(=O)NCc3cccc(F)c3)CCC2=O)cc1 (centres undefined) | i | i | i | i | i | i
Cc1ccc(S(=O)(=O)N2[C@@H](c3ccc(Cl)cc3)C(C(=O)O)=C[C@H]2CC2CCCC2)cc1 | i | i | + | i | i | i
SMILES | HNF4A DNA FP | Exocytosis inh | Myeloid diff 2 | Cardio protect | Pemphigus Ab inh | SENP1 inh
CCN1CCN(c2cc(C)c3cc(NC(=S)N4CCCC(C)C4)ccc3n2)CC1 (centres undefined) | i | i | + | i | i | i
CCN1C(=O)[C@@H]2Cc3c([nH]c4ccccc34)C(c3cc(OC)c(OC)c(OC)c3)N2C1=S (some centres undefined) | i | i | + | i | i | i
NC(=S)N=Nc1c(O)n(CCCl)c2ccc(Cl)cc12 | i | 57 | i | i | i | i
CC(C)(C)OC(=O)C[C@H]1C/C=C\C[C@H](CC(=O)N[C@H](CO)Cc2ccccc2)C(=O)N[C@H](Cc2ccccc2)COC1=O | i | i | i | 57.9 | i | i
NNC(=O)c1nc[nH]c1C(=O)Nc1ccccc1 | i | i | i | i | i | i
Cc1cc(C)nc(NC(=S)Nc2cccc(Cl)c2Cl)c1 | i | i | + | i | i | i
COc1ccc(/C=C\C(=O)NCC(=O)N/N=C/c2ccc(O)cc2O)cc1 | i | i | i | i | i | i
O=C1C=C(N2CCOCC2)c2cccc3cccc1c23 | i | i | i | 61 | i | i
O=C1c2ccccc2C(=O)N1CCCc1nc2ccccc2c(=O)n1CCCn1ccnc1 | i | i | i | i | i | i
COCCCNC(=O)c1cc2cc(Br)ccc2oc1=O | i | i | i | i | i | i
CCOC(=O)c1[nH]c2c(c1-c1ccccc1)C(=O)CC(c1ccc(OCC)cc1)C2 (centres undefined) | i | i | i | i | -0.8 | i
CCN1CCc2c(sc(NC(=S)NC(=O)c3ccc(Cl)cc3)c2C(N)=O)C1 | i | i | + | i | i | i
C/C(=N\NC(=O)c1nnn(-c2nonc2N)c1CN1CCCCC1)c1ccccc1O | i | i | nt | 63 | i | i
CC1(C(=O)NS(=O)(=O)c2cccc(Cl)c2)CCN1C(=O)C1(c2ccc(Cl)cc2)CC1 (centres undefined) | i | i | i | i | nt | i
O=C(CNC(=O)C1COc2ccccc2O1)N/N=C/c1ccc(O)cc1O (centres undefined) | i | i | i | 63 | i | i
CC(C)C1Oc2ccccc2N(CC(=O)N2CCOCC2)C1=O (centres undefined) | i | i | i | i | i | i
CN(C)c1ccc(C#Cc2ccc3cc(CCCO)oc(=O)c3c2)cc1 | i | i | i | i | 84.2 | i
CSc1ncnc2c1ncn2CCCNCC1CCCO1 (centres undefined) | i | i | i | i | i | i
Cc1cccc(NC(=O)c2sc3nc4c(c(-c5cccs5)c3c2N)CN(C)CC4)c1 | i | i | + | i | i | i
CC(C)N1CCc2c(sc(NC(=O)c3ccc(S(=O)(=O)N4CCOCC4)cc3)c2C#N)C1 | i | i | + | i | i | i
COc1ccc(Cl)cc1N(CC(=O)N1CCCC1)S(C)(=O)=O | i | i | i | i | i | i
O=C(OCC(=O)N1CCc2ccccc2C1)c1ccc(F)cc1Cl | i | i | i | i | i | i
O=C(N/N=C/c1cc(Cl)cc(Cl)c1O)c1ccncc1 | i | i | ? | 50 | i | i
O=C(/C=C/c1ccc(Cl)c([N+](=O)[O-])c1)Nc1ccc(NC(=O)c2ccco2)cc1 | i | i | i | i | i | i
O=C(O)Cc1sc(Nc2ccccc2)nc1-c1cccs1 | 45.2 | i | + | i | i | i
CC(C)C1Cc2c(sc(NC(=S)NC(=O)c3ccccc3)c2C#N)CO1 (centres undefined) | i | i | i | i | i | i
